ChEMBL document CHEMBL1144024, “Low molecular weight lignin suppresses activation of NF-kappaB and HIV-1 promoter” (Bioorg Med Chem, 2008)
Converted amounts (≈) assume the structure as drawn.

Columns and labels:
[1] = Inhibition of TNF-induced NF-kappaB activation in human […] cells by luciferase assay; type: cell-based
Procedure, shortened: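 293-T cells co-transfected with 5 lg NF-κB luciferase reporter plus 0.008 lg pCMV-β-galactosidase, then replated after 2 h. Cultured 19 h (lignins) or 20 h (model compounds) before 1 h pretreatment with test agent. Stimulated with 3 ng/ml TNFα for 5 h. Luciferase chemiluminescence normalized to β-galactosidase activity; IC50 reported.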

[2] = test system: Human immunodeficiency virus 1; test: Inhibition of HIV1 5'-long terminal repeat promoter expression in human 293T cells by luciferase assay; type: functional; conditions: Human immunodeficiency virus 1, HEK-293T
Procedure, shortened: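 293-T cells co-transfected in 10-cm dishes with 5 lg CD-12-luc LTR reporter plus 0.008 lg pCMV-β-galactosidase. Replated after 2 h and cultured 4 h, then exposed to test agent or vehicle for 20 h (lignins) or 21 h (model compounds). Luciferase chemiluminescence normalized to β-galactosidase. IC50 reported; lignin data are means of three independent experiments.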

| IC50 [1] [µg/mL] | IC50 [2] [µg/mL] | SMILES |
| --- | --- | --- |
| 19 (≈ 53 µM) | 34 (≈ 94.9 µM) | COc1cc([C@H]2Oc3c(OC)cc(/C=C/CO)cc3[C@@H]2CO)ccc1O |
| 43 (≈ 135 µM) | 107 (≈ 336 µM) | COc1cc(C(=O)[C@@H](CO)Oc2ccccc2OC)ccc1O |
| 49 (≈ 137 µM) | > 150 | COc1cc([C@@H]2OC[C@@H]3[C@H]2CO[C@H]3c2ccc(O)c(OC)c2)ccc1O (single isomer, unassigned) [(+)-PINORESINOL] |
| > 150 | > 150 | CCCc1cc(OC)c(O)c(-c2cc(CCC)cc(OC)c2O)c1 |
| > 150 | > 150 | COc1cc([C@@H](O)[C@@H](CO)c2ccc(O)c(OC)c2)ccc1O |
| 126 (≈ 393 µM) | > 150 | COc1cc([C@@H](O)[C@@H](CO)Oc2ccccc2OC)ccc1O |
